The list is not random: actives were taken first. Their share in the collection is about 3.4%.
TAAR1 agonist – human TAAR1 agonism. CHO RD-HGA16 TAAR1, Fluo-8 calcium fluorescence; vehicle wells 0%, saturating PEA agonist 100%. activation, % at 3 µM. actives 0.99% (n = 360,000). AID 624467;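 active = activation above the mean activation of all test compounds in the run plus 3 SD, cut at about 38% in these data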
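System: CHO-derived RD-HGA16 cells with stable Gα16 and human TAAR1 / Times: 17-24 h plating, Fluo-8 75 min 37 °C, 30 min RT / Technique: calcium-sensitive Fluo-8 signal, excitation 470-495, emission 515-575 nm / Measure: % activation relative to PEA EC100 response / Benchmarks: DMSO and PEA EC100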
LANA-H2B inh – blocks KSHV LANA binding to histone H2A/H2B; Q9QR71; cell-free LANA-H2A/H2B peptide, fluorescence polarization; inhibition, % (test concentration not listed); actives 0.6% (n = 320,000); AID 2629; in the data active = inhibition mostly above about 10%, no sharp cut-off; inactive = mostly below about 6.7%
TRPML3 agonist – activates the human TRPML3 channel. Q8TDD5. HEK293 TRPML3-YFP, Fluo-8 calcium fluorescence; 100% = the carbachol control signal. activation, % at 3 µM. actives 0.29% (n = 220,000). AID 1448;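 active = activation above its plate's cutoff, the mean activation of the plate's test wells plus 3 SD, cut at about 12% in these data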;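 note: 0% = DMSO only wells and 100% = carbachol wells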
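system = HEK293 cells stably carrying human TRPML3-YFP | doses = one concentration, 3 µM nominal, 0.3% DMSO | timing = dye loading 1 h 37 °C then 30 min ambient, 125 s read | detection = Fluo-8 calcium dye fluorescence, ex 470-495, em 515-575 nm | benchmarks = high control carbachol 87 µM, low control DMSO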
TAAR1 antagonist – antagonists of human TAAR1; Q96RJ0; CHO RD-HGA16 TAAR1, Fluo-8 calcium fluorescence, antagonist; inhibition, % at 3 µM; actives 1.5% (n = 360,000); AID 624466;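 active = inhibition above a per-plate cutoff, the mean inhibition of test compounds on that plate plus 3 SD, cut at about 49% in these data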;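 note: 0% = DMSO plus EC80 beta-PEA response and 100% = DMSO alone without agonist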
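System: CHO RD-HGA16 cells bearing hTAAR1. Reagent: EC80 β-phenethylamine stimulus. Schedule: seeding 17-24 h prior, 75-min 37 °C, 30-min RT dye loading. Signal: Fluo-8 intracellular calcium dye fluorescence, real-time kinetic reads. Read-out: % inhibition from peak post-agonist over basal fluorescence ratio. Benchmarks: vehicle wells and EC80 agonist wells. Replicates: n of 1.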
GPR7 antag – antagonists of human GPR7 (neuropeptides B/W receptor 1) | inhibition, % at 4.4 µM | AID 1861 | P48145 | GPR7-expressing cells, fluorescence antagonist assay | actives 1.1% (n = 290,000); in the data active = inhibition above about 16%, passing the limit was not always enough;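 note: cells stimulated with the agonist NPW; 0% = agonist with vehicle and 100% = vehicle without agonist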
zfTRPN1 agonist – agonists of zebrafish TRPN1 channel; HEK293 zebrafish TRPN1-YFP, Fluo-8 calcium fluorescence; 100% = response to 87 µM carbachol; activation, % at 3 µM; actives 0.18% (n = 220,000);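 active = activation above its plate's cutoff, the mean activation of test wells on that plate plus 3 SD, cut at about 19% in these data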;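 note: 0% = DMSO alone and 100% = 87 µM carbachol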
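Material – zebrafish TRPN1-YFP in HEK293 cells · Doses – 3 µM single point · Schedule – dye 1 h 37 °C plus 30 min RT · Signal – Fluo-8 calcium fluorescence, excitation 470-495 nm, emission 515-575 nm · Read-out – % activation versus carbachol response · Control set – carbachol high, DMSO low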
An asterisk follows results filed as active; nt = no result given; + = active, no number; ! = not active in a repeat.

SMILES	TAAR1 agonist	LANA-H2B inh	TRPML3 agonist	TAAR1 antagonist	GPR7 antag	zfTRPN1 agonist
CCN1/C(=C/C=C/c2oc3ccc(-c4ccccc4)cc3[n+]2CC)Oc2ccc(-c3ccccc3)cc21	531*	-61	326*	105*	98*	777*
O=C(COC(=O)c1ccc(Cl)c(S(=O)(=O)N2CCCCCC2)c1)Nc1ccccc1	10	7	2	53*	-9	0
CNC(=O)COc1ccc(S(=O)(=O)Nc2ccc(C)cc2)cc1	2	0	1	-1	-8	1
CC(Sc1nccn1C)C(=O)c1c(N)n(C)c(=O)n(C)c1=O (stereo not given)	1	4	nt	-26	nt	nt
O=C(Cc1ccc(Cl)cc1)Nc1nc2ccccc2[nH]1	39*	5	0	2	0	-1
COc1ccccc1C(=O)N1CCN(C(=O)[C@@H](Cc2ccccc2)NC(=O)[C@H]2O[C@@H](n3ccc(=O)[nH]c3=O)[C@H](O)[C@@H]2O)CC1	3	nt	nt	-31	nt	nt
Cc1[nH]nc2c1C(c1ccc3c(c1)OCO3)N(Cc1ccccc1)C2=O (stereo not given)	-2	nt	nt	3	nt	nt
NS(=O)(=O)c1ccc(CCNC(=O)CNC(=O)c2ccc(Br)o2)cc1	nt	23*	nt	nt	nt	nt
COc1cc(OC)cc(C(=O)Nc2nnc(SCC(=O)NCc3ccco3)s2)c1	-3	39*	nt	-35	-10	nt
CC(C)[C@@H](C)/C=C/[C@@H](C)[C@H]1CC[C@@H]2[C@]1(C)CCC1[C@]23C=C[C@]2(C[C@@H](O)CC[C@]12C)N(c1cnccn1)O3 (stereo not given in full)	2	nt	nt	-11	nt	nt
CCN1/C(=C/c2sc(-c3ccccc3C)c[n+]2C)Sc2ccccc21	8	nt	0	19	47*	3
C=CCn1c(SCc2nc3ccccc3c(=O)[nH]2)nc2ccccc2c1=O	16	1	0	25	-6	-2
CC1CC(C)CN(C(=O)Nc2ccccc2F)C1 (stereo not given)	1	-4	1	-13	-13	-1
CCOP(=O)(OCC)C(Nc1ccccc1)c1cccnc1 (stereo not given)	5	-1	0	-21	-10	1
CCOC(=O)N1CCC(NC(=O)c2cc(C(=O)Nc3ccc(S(=O)(=O)N4CCOCC4)cc3)ccc2CO)CC1	7	17*	1	6	-11	0
CCC(Sc1nc2ccsc2c(=O)n1Cc1ccc(C(=O)O)cc1)C(=O)Nc1cc(Cl)ccc1C (stereo not given)	4	nt	nt	-11	nt	nt
CN(c1ccccc1)S(=O)(=O)c1cccc(NC(=O)CCNC(=O)c2ccc(Cl)cc2)c1	4	165*	nt	37	nt	nt
COC(=O)C1=C(C)N(Cc2ccccc2C(F)(F)F)C(=NCc2ccccc2)NC1c1ccc(Cl)cc1 (stereo not given)	3	nt	nt	5	nt	nt
c1ccc(CCN(Cc2ccccc2)Cc2nc(C3CC3)no2)cc1	38*	4	-1	-5	1	-2
COc1ccc(OCC(=O)NNC(=O)C2CCN(c3ncnc4sc(C)c(C)c34)CC2)cc1	10	-9	nt	29	nt	nt
CC(NC(=O)COC(=O)/C(=C/c1cccs1)c1cccs1)c1ccccc1 (stereo not given)	5	0	-1	52*	8	1
N#C/C(=C\c1ccc(N2CCCCC2)o1)C(N)=O	23	-34	4	13	-16	4
CCCN1C(=O)c2n[nH]c(C(C)C)c2C1c1cccc(C(F)(F)F)c1 (stereo not given)	-2	nt	nt	-3	nt	nt
Cc1csc(NC(=O)Nc2cccc(Cl)c2)n1	20	-1	1	15	-10	3
O=C(O)CCC(=O)Nc1ccc(-c2nc3ccc(C(=O)c4ccccc4)cc3[nH]2)cc1	15	3	nt	-3	5	nt
SMILES	TAAR1 agonist	LANA-H2B inh	TRPML3 agonist	TAAR1 antagonist	GPR7 antag	zfTRPN1 agonist
COc1ccc(NS(=O)(=O)c2ccc(C(=O)N(C)Cc3cccs3)cc2)cc1	45*	nt	nt	34	nt	nt
C=CC[C@@H](CC(=O)NCCO)C(=O)N[C@H](COC(=O)[C@@H](CC=C)Cc1ccc(F)cc1)Cc1c[nH]c2ccccc12	16	+	nt	29	nt	nt
c1ccc2c(C[C@@H]3CNCCN3CC3CCCCC3)cccc2c1	41*	3	nt	-1	nt	nt
CCCCN(C)CCNC(=O)CN1C(=O)CSc2ccc(S(=O)(=O)N3CCCC3)cc21	0	19*	nt	-19	7	nt
COc1ccc(CN(C)C(=O)c2ccc(OCC(=O)Nc3cccc(C(F)(F)F)c3)c(OC)c2)c(OC)c1	4	-1	nt	36	nt	nt
COc1ccc(NC(=O)N(C)C[C@H]2Oc3c(NC(=O)Nc4ccc(C(F)(F)F)cc4)cccc3C(=O)N([C@H](C)CO)C[C@@H]2C)cc1	31	4	nt	73*	nt	nt
NC(=O)C1CCCN(C(=O)c2cccc(NC(=O)c3cccs3)c2)C1 (stereo not given)	-1	nt	nt	10	nt	nt
S=C(NCCc1ccccc1)Nc1cccc2cnccc12	51*	0	5	6	7	8
CCN(CC)c1ccc2cc(S(=O)(=O)c3ccc(Cl)cc3)c(=O)oc2c1	25	39*	1	6	-11	1
CCOC(=O)Cc1csc(NC(=O)Cn2cnc3c2c(=O)n(C)c(=O)n3C)n1	4	0	1	12	2	1
O=[N+]([O-])c1cccc(-c2ccc(C(=S)N3CCOCC3)o2)c1	-1	12	0	7	2	-2
CN(C)C(=O)Oc1ccc[n+](C)c1	2	74*!	1	-11	-7	1
CC(NCC(O)COc1ccc(Br)cc1)c1ccccc1 (stereo not given)	43*	-2	nt	3	9	nt
Cc1cc2c(c(=O)o1)[C@@]1(C(=O)N(C)c3cccc(Br)c31)C1=C(CCCC1=O)O2	2	nt	nt	-22	nt	nt
CCCNS(=O)(=O)c1ccc(OCC(=O)NCC2CCCO2)cc1 (stereo not given)	1	-1	nt	6	-1	nt
c1cc2c(cc1C1CCCCC1)c1c3n2CCCNC3CCC1 (stereo not given)	43*	8	1	35	18	5
COc1ccc(N2CCN(C(=O)C(=O)c3cc(OC)c4ccccc4c3)CC2)cc1	0	nt	nt	3	nt	nt
Cc1ccc(C(=O)CSc2nc3cccnc3n2C)cc1	13	-6	1	10	3	3
CC(C)CC1C(=O)N(Cc2cn(CCC3OCCO3)nn2)CCS(=O)(=O)N1Cc1ccc(-c2ccc(F)cc2)cc1 (stereo not given)	9	nt	nt	54*	nt	nt
CCOc1ccc(OCCCC(=O)Nc2cc(Cl)ccc2-n2cncn2)cc1	15	4	nt	58*	nt	nt
CCOC(=O)c1cnc2ccccc2c1NCCO	7	16*	0	3	-2	1
